Source: PubChem
DDE Tn6 FP inh: disrupts Tn6 cyclic peptide binding to fibrin D-Dimer-E complex; P02675; Fibrin DD(E) TRITC-Tn6 fluorescence polarization displacement; inhibition, % at 8.3 µM; 0.21% of 370,000 active; AID 720509;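 active = inhibition above a per-campaign cutoff: mean of compounds within control limits plus 3 SD, cut at about 15% in these data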
CendR NRP1 mod: alters CendR peptide binding to human NRP-1. O14786. FAM-RPARPAR peptide binding to NRP-1, fluorescence polarization. inhibition, % at 25 µM. 0.85% of 360,000 active. AID 602438;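 active = inhibition or corrected inhibition above about 18%, plus a signal ratio from 0.5 to 1.5, limit read from the data, passing the limit was not always enough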
CRFBP-R2 block: antagonists of CRF-binding protein/CRF-R2 receptor complex; 0.59% of 350,000 active; HEK293 CRF-R2/CRF-BP, CRF-induced calcium fluorescence; inhibition, % at 11.8 µM; AID 588475;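 active = inhibition of the ligand-induced calcium signal above about 50% at the single tested concentration, limit read from the data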
KLK7 zymogen act: activates the human kallikrein-7 zymogen; purified proKLK7, EDANS-DABCYL substrate fluorescence; 100% is mature enzyme control, 0% vehicle; activation, % at 7 µM; 0.9% of 370,000 active;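 active = activation above the mean of all tested compounds plus 3 SD, computed per campaign excluding outliers beyond control limits, cut at about 13% in these data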
Target sequence (P49862 whole entry, looked up): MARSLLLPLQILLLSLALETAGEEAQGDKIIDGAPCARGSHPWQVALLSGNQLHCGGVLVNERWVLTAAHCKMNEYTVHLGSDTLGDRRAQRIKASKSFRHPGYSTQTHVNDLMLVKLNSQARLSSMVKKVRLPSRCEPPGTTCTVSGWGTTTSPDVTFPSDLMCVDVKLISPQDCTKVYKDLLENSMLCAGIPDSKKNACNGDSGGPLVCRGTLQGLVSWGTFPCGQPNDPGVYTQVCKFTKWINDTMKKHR
Tn7 DDE FP: inhibitors of Tn7 peptide binding to human fibrin DD(E); P02675; inhibition, % at 8.3 µM; 0.13% of 370,000 active; FP displacement of FITC-Tn7 peptide from fibrin DD(E); 0% = median of compound wells per plate; AID 720508;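 active = inhibition above the mean of compounds falling within the control limits plus 3 SD of them, cut at about 14% in these data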
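Measure: % inhibition scaled between sample-field median and high-control FP; Test system: human fibrin DD(E); Quantity: 2 µM final DD(E) protein; Doses: one dose, 8.3 µM nominal; Schedule: compound with protein 10 min, then 3 h after probe, room temperature; Detection: fluorescence polarization; Medium: Tris buffer with calcium and detergent, pH 7.8.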
CRFBP-R2 agonist: CRF-BP/CRF-R2 complex agonism. HEK293 CRF-R2/CRF-BP, calcium dye fluorescence (FLIPR); percent of saturating CRF peptide response. activation, % at 13.2 µM. 0.46% of 350,000 active;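 active = activation of at least 50%, plus an integration ratio under a set limit after plate pattern correction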
DDE Tn7 confirm: DD(E)-Tn7 binding inhibition, FP confirmation; 5% of 460 active; FP displacement of TRITC-Tn7 peptide from DD(E); 0% set at plate's compound-well median; shares compounds with Tn7 DDE FP; inhibition, % at 8.3 µM;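 active = inhibition above the campaign cutoff, the mean of compounds within control limits plus 3 SD, cut at about 14% in these data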;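 note: displacers lower polarization since freed probe rises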
Tn7 DDE ctr: DD(E)-Tn7 binding inhibition, counter-screen. shares compounds with Tn7 DDE FP. fibrin DD(E), TRITC-Tn7 probe displacement, fluorescence polarization. inhibition, % at 8.3 µM. 3% of 460 active;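 active = inhibition above the cutoff, the mean of compounds lying between the control bounds plus 3 SD of those compounds, cut at about 17% in these data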
Each line names hits and unclear results; the compound was inactive in the other large screens (follow-up assays come after a bar, where shown). Hits are enriched below; roughly 2.9% of the tested compounds scored in any of these assays.

COc1cccc(C(=O)N/N=c2/oc3ccccc3cc2C(N)=O)c1	Tn7 DDE FP 14 | DDE Tn7 confirm inactive | Tn7 DDE ctr inactive
CC(C)C(=O)Nc1nnc(COc2ccc(Cl)cc2)s1	Tn7 DDE FP 14 | DDE Tn7 confirm inactive | Tn7 DDE ctr inactive
O=C(/C=C/c1ccccc1)c1ccc2c(c1)OCO2	none
CCOC(=O)N1CCN(Cc2nc(-c3ccc(C)cc3)no2)CC1	Tn7 DDE FP 16 | DDE Tn7 confirm 16 | Tn7 DDE ctr inactive
C#CCCC(=O)Nc1sc2c(c1-c1nc3ccccc3s1)CCN(C(C)C)C2	Tn7 DDE FP 16 (no result: CendR NRP1 mod, CRFBP-R2 block, KLK7 zymogen act, CRFBP-R2 agonist) | DDE Tn7 confirm 14 | Tn7 DDE ctr inactive
C#CCN1C(C(=O)OC)CN(CCCCCC)CCS1(=O)=O (stereo not drawn)	none (no result: CendR NRP1 mod, CRFBP-R2 block, CRFBP-R2 agonist)
COc1ccc(OC)c(CN2C(=O)COc3ccccc3C2c2nnnn2C2CCCC2)c1 (stereo not drawn)	none (no result: CendR NRP1 mod, CRFBP-R2 block, CRFBP-R2 agonist)
O=C(CSc1nc2ccccc2nc1N1CCCCC1)N1CCN(S(=O)(=O)c2cc(Cl)ccc2Cl)CC1	none (no result: CendR NRP1 mod, CRFBP-R2 block, CRFBP-R2 agonist)
COc1ccc(-c2ccc(N(C)C)cc2)cc1[C@H]1[C@H]2C=CC[C@@H](C)[C@@H]2C(=O)N1Cc1ccccc1	none
COc1ccc(N(C(=O)c2ccco2)C(C(=O)NC2CCCC2)c2ccc(C)cc2)c(OC)c1 (stereo not drawn)	none
C=CCN1C(=O)C(Cc2ccccc2)S/C1=N/N=C/c1cccs1 (stereo not drawn)	Tn7 DDE FP 14 | DDE Tn7 confirm inactive | Tn7 DDE ctr inactive
CCOC(=O)[C@H]1[C@H]2COc3ccccc3[C@@H]2N2C(=O)CN(Cc3ccc(C)cc3)C(=O)[C@@]12C	Tn7 DDE FP 20 | DDE Tn7 confirm inactive | Tn7 DDE ctr inactive
FC(F)(F)c1nc(-c2ccncc2)ncc1-c1nnnn1-c1ccccc1	none
CC(C)c1ccccc1NC(=O)CSc1n[nH]c(=O)n1C1CC1	Tn7 DDE FP 14 | DDE Tn7 confirm inactive | Tn7 DDE ctr inactive
COC(CNC(=O)[C@H](Cc1ccccc1)NC1(C(=O)NC2CCCCC2)CCCC1)OC	none (no result: CendR NRP1 mod, CRFBP-R2 block, KLK7 zymogen act, CRFBP-R2 agonist)
O=C(NCc1ccc(Cl)cc1)c1ccc(Cn2cc(C(F)(F)F)ccc2=O)cc1	Tn7 DDE FP 49 | DDE Tn7 confirm 27 | Tn7 DDE ctr inactive
Oc1ccc2nnc3c(Br)cnn3c2c1	Tn7 DDE FP 17, CRFBP-R2 agonist 146 | DDE Tn7 confirm inactive | Tn7 DDE ctr inactive
NS(=O)(=O)c1ccc(N/N=C/c2cn(-c3ccccc3)nc2-c2cccs2)cc1	CendR NRP1 mod 30, Tn7 DDE FP 14 | DDE Tn7 confirm inactive | Tn7 DDE ctr inactive
COc1ccc(C2=Nc3ccc(C)cc3C(c3ccccc3)N2CC(=O)NN)cc1 (stereo not drawn)	none
O=C(C1CCN(S(=O)(=O)c2cccc([N+](=O)[O-])c2)CC1)N1CCOCC1	Tn7 DDE FP 14 | DDE Tn7 confirm inactive | Tn7 DDE ctr inactive
CCCCC(=O)N(CCC)CCC	none
COc1cc2c(cc1OC)C(Cc1ccc(O)cc1)NCC2 (stereo not drawn)	none
CC(=O)Nc1ccc(N2C(=O)c3cccc4c(O)ccc(c34)C2=O)cc1	Tn7 DDE FP 20, CRFBP-R2 agonist 201 | DDE Tn7 confirm inactive | Tn7 DDE ctr inactive
COc1ccc(NC(=O)CC(=O)Nc2ccc(OC)cc2OC)c(OC)c1	none
COc1ccc(S(=O)(=O)N2CCC(C(=O)N3CCCC3)CC2)cc1Cl	Tn7 DDE FP 15 | DDE Tn7 confirm inactive | Tn7 DDE ctr inactive
